Assay results from different studies.
Each line is one published result; the experiments were not run side by side.
Target: Serine/threonine-protein kinase 25 (STK25, Homo sapiens, UniProt O00506)

Compound | assay | setting | remaining binding
C=CC(=O)N1CCC(C(=O)NCC(=O)N2CCN(c3nc(-c4cnc(N)nc4C(F)F)nc(N4CCOCC4)n3)CC2)CC1 | binding, competition with immobilised ligand | 1 µM | 96%
CC(=O)C1=C(C)N(c2cccc(C(F)(F)F)c2)C(=O)N[C@@H]1c1ccc(C#N)nc1 | cell-free assay, competition with immobilised ligand | 1 µM | 89.9%
COc1ncc2cc3ccccc3nc2c1C#N | cell-free assay, competition with immobilised ligand | 5 µM | 100%
O=C(NCCCN1CCOCC1)c1ccc(Nc2nccc(-c3cc4ccccc4s3)n2)cc1 | binding, competition with immobilised ligand | 1 µM | 67%
COc1cnc(Nc2cccc(S(N)(=O)=O)c2)nc1N1CCN(c2ccccc2)CC1 | binding, competition with immobilised ligand | 1 µM | 100%
CN(C)c1nccc(-c2cnn3ncccc23)n1 | binding | 1 µM | 90%
CCN1CCN(Cc2ccc(C(=O)Nc3ccc(C)c(Oc4ccc5c(c4)CC(=O)N5)c3)cc2C(F)(F)F)CC1 | binding, competition with immobilised ligand | 1 µM | 100%
O=C(NCC1CCOCC1)c1n[nH]cc1NC(=O)c1c(F)cccc1F | binding, competition with immobilised ligand | 1 µM | 95%
Cc1cnc(Nc2ccc(C(=O)N3CCC(N4CCCC4)CC3)cc2)nc1-c1cc2ccccc2s1 | binding, competition with immobilised ligand | 1 µM | 21%
CNC(=O)Nc1ccc2c(c1)CC[C@@]21OC(=O)N(CC(=O)N(Cc2ccc(F)cc2)[C@@H](C)C(F)(F)F)C1=O | cell-free assay, competition with immobilised ligand | 1 µM | 99%
N[C@H]1CCN(c2nccc(-c3cnn4ncccc34)n2)C1 | binding | 1 µM | 100%
O=C(c1ccc(Nc2nccc(-c3cc4ccccc4s3)n2)cc1)N1CCC(N2CCCC2)CC1 | binding, competition with immobilised ligand | 1 µM | 22%
Cc1cnn2ncc(-c3ccnc(N(C)C)n3)c2c1 | binding | 1 µM | 100%
CCCCN(CCCC)C(=O)CN1C[C@H](c2cc(OC)c3c(c2)OCO3)[C@@H](C(=O)O)[C@@H]1CC(C)(C)CCC | cell-free assay, competition with immobilised ligand | 1 µM | 100%
C[C@H]1CCN(c2nccc(-c3cnn4ncccc34)n2)C1 | binding | 1 µM | 100%
CN([C@@H]1CCc2c(CC(=O)O)c3cc(S(C)(=O)=O)ccc3n2C1)S(=O)(=O)c1ccc(F)cc1 | cell-free assay, competition with immobilised ligand | 1 µM | 100%
F[C@@H]1CCN(c2nccc(-c3cnn4ncccc34)n2)C1 | binding | 1 µM | 100%
N#CC1(c2ccccn2)CCN(Cc2cc(C(=O)N3CCCC3)c(=O)n3ccccc23)CC1 | cell-free assay, competition with immobilised ligand | 1 µM | 97%
CN(C)c1nccc(-c2cnc3ncccn23)n1 | binding | 1 µM | 100%
CCS(=O)(=O)c1cc2cc(C[C@@](O)(CC(C)(C)c3ccc(F)cc3C(N)=O)C(F)(F)F)[nH]c2cn1 | cell-free assay, competition with immobilised ligand | 1 µM | 87%
